Published values from different studies.
Compare with care: the assays were run in different laboratories.
Effect on: cell growth or viability

COC(=O)c1cc(C(C)=NNc2nc(-c3ccc(C)cc3)cs2)ccc1O — IC50 (human Skin fibroblast; MTT; 96 h): 10.2 µM
C[C@H]1[C@H](C)CC[C@]2(C(=O)O)CC[C@]3(C)C(=CC[C@@H]4[C@@]5(C)CC[C@H](O)C(C)(C)[C@@H]5CC[C@]43C)[C@H]12 — IC50 (human Skin fibroblast; MTT; 24 h): 32.3 µM
CCc1oc2cc(S(=O)(=O)Nc3ccc(S(=O)(=O)Nc4nccs4)cc3)ccc2c1C(=O)c1cc(Br)c(O)c(Br)c1 — IC50 (human Skin fibroblast; MTT; 96 h): 146 µM
NC(=O)C1CN(C(=O)CCl)c2ccccc2O1 (stereo not shown) — IC50 (BT-474; fluorescence; 5 days): 17.5 µM
COc1cc([C@@H]2c3cc4c(cc3[C@@H](O[C@@H]3O[C@@H]5CO[C@@H](C)O[C@H]5[C@H](O)[C@H]3O)[C@H]3COC(=O)[C@H]23)OCO4)cc(OC)c1O — IC50 (SK-HEP1; SRB; 72 h): 2.7 µM
Cc1cc2c(C(=O)O)cccc2n1-c1nc2c(c(NCc3ccccc3)n1)CCCN2 — IC50 (MOLM16; 72 h): 0.7 µM
CC(C)(C)c1cnc(CSc2cnc(NC(=O)C3CCN(C(=O)CCCCCCCN4Cc5cc6c(cc5C4)C(=O)N(C4CCC(=O)NC4=O)C6=O)CC3)s2)o1 (stereo not shown) — IC50 (MES-SA; MTT): 0.0853 µM
CO[C@H]1[C@H](O[C@H]([C@H]2O[C@@H](n3ccc(=O)[nH]c3=O)[C@H](O)[C@@H]2O)[C@H](NCCCNC(=O)[C@@H](NC(=O)[C@@H](NC(=O)N[C@H](C(=O)O)C(C)C)[C@@H]2CCN=C(N)N2)[C@@H](OC(=O)CCCCCCCCCCCCN(O)C(=N)N)C(C)C)C(=O)O)O[C@H](CN)[C@H]1O — IC50 (BT-474; WST-1): 0.85 µM
CONC(=O)c1cccc2c1cc(C)n2-c1nc2c(c(NCc3ccccc3)n1)CCCN2 — IC50 (MOLM16; 72 h): 0.4 µM
C[C@H](Nc1ccc2c(c1)OCCn1cc(N3C(=O)OC[C@H]3C(F)F)nc1-2)C(N)=O — EC50 (NCI-H1563; ATP luminescence; 5 days): 0.149 µM
COc1cccc2c1C(=O)c1c(O)c3c(c(O)c1C2=O)C[C@@](O)(C(=O)CO)C[C@@H]3O[C@H]1C[C@H](N)[C@H](O)[C@H](C)O1 — IC50 (human Skin fibroblast; MTT; 24 h): > 100 µM
Cc1nc(NC(=O)N2CCC[C@H]2C(N)=O)sc1-c1ccnc(C(C)(C)C(F)(F)F)c1 — EC50 (NCI-H1563; ATP luminescence; 5 days): 7.42 µM
CO[C@H]1[C@H](O[C@H]([C@H]2O[C@@H](n3ccc(=O)[nH]c3=O)[C@H](O)[C@@H]2O)[C@H](NCCCNC(=O)[C@@H](NC(=O)[C@@H](NC(=O)N[C@H](C(=O)O)C(C)C)[C@@H]2CCN=C(N)N2)[C@@H](O)C(C)C)C(=O)O)O[C@H](CN)[C@H]1O — IC50 (BT-474; WST-1): > 35 µM
